# Data from ChEMBL document CHEMBL3769349, “Antiretroviral (HIV-1) activity of azulene derivatives” (Bioorg Med Chem, 2016).
# Activity calls are given as the source filed them.
# What was measured:
# [1] = Cytotoxicity against human U2OS cells assessed as cell viability at highest non-toxic concentration
# [2] = tested on: Human immunodeficiency virus 1; assay: Antiretroviral activity against HIV-1 based virus like particles infected in U2OS cells assessed as Gluc activity at highest non-toxic concentration; format: functional
# [3] = tested on: Human immunodeficiency virus 1; assay: Antiretroviral activity against HIV-1 based virus like particles infected in U2OS cells; format: functional, organism-based; conditions: Human immunodeficiency virus 1, U2OS
# [4] = biological target: Human immunodeficiency virus type 1 reverse transcriptase (Human immunodeficiency virus 1) (UniProt Q72547); assay: Inhibition of recombinant HIV-1 reverse transcriptase at 500 uM using 234 nt long RNA template after 10 mins by liquid scintillation analysis
# Procedure, shortened: (§1)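 Cell-free DNA polymerase assay with recombinant HIV-1 reverse transcriptase (1 unit). Nucleotides: dATP/dGTP/dTTP, cold dCTP and [³³P]dCTP. Enzyme and compound preincubated 10 min at room temperature. Synthesis started with annealed 234-nt RNA template/18-nt DNA primer. Filter-bound radioactivity counted by liquid scintillation. DMSO served as negative control.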
# [5] = Cytotoxicity against human U2OS cells; format: cell-based
# Procedure, shortened: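 Cytotoxicity measured by real-time impedance monitoring (xCELLigence RTCA DP) in U2OS cells kept in IMDM with 10% FBS and Pen/Strep. Compounds tested at several concentrations. Viability compared with 0.5% DMSO vehicle-treated cells. Highest non-toxic concentration defined as the level lowering viability by less than 20%.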
# [6] = Selectivity index, ratio of CC50 for human U2OS cells to IC50 for HIV-1 based virus like particles infected in U2OS cells; format: functional
# [7] = Cytotoxicity against human TZM-bl cells; format: cell-based
# [8] = Selectivity index, ratio of CC50 for human TZM-bl cells to IC50 for HIV-1 infected in TZM-bl cells; format: functional
# [9] = biological target: Human immunodeficiency virus type 1 reverse transcriptase (Human immunodeficiency virus 1, UniProt Q72547); assay: Inhibition of recombinant HIV-1 reverse transcriptase using 234 nt long RNA template after 10 mins by liquid scintillation analysis; procedure, shortened: as §1
# [10] = tested on: Human immunodeficiency virus 1; assay: Antiretroviral activity against HIV-1 infected in TZM-bl cells after 48 hrs by luciferase assay; conditions: Human immunodeficiency virus 1, TZM-bl
SMILES,viability [1] [%],Activity [2] [%],other results
Clc1cc(N2CCOCC2)c2cccccc1-2,80,98,
CCOC(=O)c1ccc2cccccc1-2,85,52,IC50 [3]: > 75 µM
Cc1ccc(C(C)C)cc2c(C)ccc1-2 [GUAIAZULEN],106,48,
CCOC(=O)c1c2cccccc-2c(C(=O)OCC)c1O,80,3.5,inhibition [4]: Active; CC50 [5]: 72.2 µM; IC50 [3]: 4.4 µM; Ratio CC50/IC50 [6]: 16.4; CC50 [7]: 65 µM; Ratio CC50/IC50 [8]: 3; IC50 [9]: 104 µM; IC50 [10]: 20 µM
Clc1cc(Br)c2cccccc1-2,101,32,
c1ccc(-c2cc(-c3ccccc3)c3cccccc2-3)cc1,80,124,
Oc1cc2cccccc-2c1,80,51,CC50 [5]: 26.8 µM; IC50 [3]: 2.2 µM; Ratio CC50/IC50 [6]: 12.2; CC50 [7]: 60 µM; Ratio CC50/IC50 [8]: 7; IC50 [10]: 8.5 µM
Brc1cc(Br)c2cccccc1-2,96,36,
CCOC(=O)c1c(O)cc2cccccc1-2,89,6.4,CC50 [5]: 344 µM; IC50 [3]: 10.1 µM; Ratio CC50/IC50 [6]: 34.1; CC50 [7]: 260 µM
CCOC(=O)c1ncc(-c2ccc3cccccc2-3)cc1F,86,80,
Cc1cc(S(=O)(=O)[O-])c2c(C)ccc(C(C)C)cc1-2.[Na+] [SODIUM GUALENATE],91,154,
O=C(O)c1cccc(-c2cc(Cl)c3cccccc2-3)c1,92,103,
Clc1cc(-c2ccccc2)c2cccccc1-2,88,94,
N#Cc1cccc(-c2ccc3cccccc2-3)c1,80,63,
CCOC(=O)c1ccc(-c2cc(C(=O)OCC)c3cccccc2-3)o1,83,70,
Clc1c2cccccc-2c(Cl)c1-c1cncnc1,80,141,
Clc1cc(-c2ccncc2)c2cccccc1-2,80,36,
Cc1ccnc2c1NC(=O)c1cccnc1N2C1CC1 [NEVIRAPINE],,0.01,
